One data set concerns bleeding time. Briefly: Tail bleeding assay. Format: in vivo, ICR mice. Particulars: mice, n = 10; for Bleeding time (BT): 100 μmol/kg b.w. oral, tail cut 3 mm, saline 37 °C, maximum 900 s; for Effect on bleeding time (BT) (in words): doses of 300 and 400 μmol/kg b.w. oral.
Data set [1] deals with platelet aggregation induced by ADP. Particulars: read-out: IC50 of antiplatelet activity induced by ADP; cited from earlier work.
Another data set relates to thymus and spleen. Briefly: Thymus index and spleen index. It is filed as in vivo, ICR mice. To be noted: oral administration at doses of 300 or 450 μmol/kg b.w.; mice. Summed up: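 The same orally dosed ICR mice (300 or 450 μmol/kg b.w. peptide, saline vehicle) were weighed and sacrificed after the tail-bleeding test. Thymus and spleen were excised, washed in PBS, blotted and weighed. Indices were computed as organ weight / body weight (mg/g). Gross appearance of the organs was checked for atrophy, hyperplasia or swelling.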

Data set [2] concerns human platelet aggregation. Particulars: at 1 mg/mL; cited from earlier work.
Data set [3] deals with platelet aggregation induced by ADP. Briefly: Inhibition of ADP-induced platelet aggregation in vitro. Format: cell-based, rat. To be noted: data not shown. Summed up:
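Rat aortic blood was anticoagulated with sodium citrate (1:9, v/v) and spun at 50 × g for 10 min to give PRP. A further 750 × g, 10 min spin gave PPP, used to dilute PRP to 2–3 × 10^8. PRP was preincubated with buffer or peptide for 5 min at 37 °C, then ADP (0.1 mM) was added. Aggregation at 5 min was read on an aggregometer. Inhibition % was calculated versus the buffer control, and IC50 was derived by curve fitting.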

The values that follow come from paper PMC7439260 (ACS Omega, 2020).

Where a name gives a salt, the structure may show the parent alone. Where a SMILES comes first, the peptide text is derived from it. [ ]: non-standard residue; d: D form. Hyp = O=C(O)[C@@H]1C[C@@H](O)CN1 Where only a bound is given, the exact number is not on record here.

As for `CC(=O)Oc1ccccc1C(=O)O` [aspirin, Aspirin, reference compound], in the data set on bleeding time, the “Bleeding time (BT)” value worked out at 5.345 min. Take `COC(=O)[C@H](c1ccccc1Cl)N1CCc2sccc2C1` [clopidogrel, clopidogrel hydrogen sulfate, reference compound]: the “Bleeding time (BT)” value in the data set on bleeding time is listed as over 15 min. The term IC50 denotes the point on the concentration scale where inhibition reaches its midpoint. For the compound SSGE, the IC50 in data set [1] was 480 µM.

In the case of `N[C@@H](CC(=O)O)C(=O)N[C@@H](CCC(=O)O)C(=O)NCC(=O)N1CCC[C@H]1C(=O)O` [DEGP, Asp-Glu-Gly-Pro] (H-DEGP-OH), the “Effect on bleeding time (BT) (in words)” value in the data set on bleeding time was “no significant increase in BT”. Besides, the “Acute toxicological effects (in words)” value in the data set with thymus and spleen is listed as “no acute toxicological effects”. LTFPRIVFVLG: in data set [2], the “Inhibition of platelet aggregation” value was 76.69%. On to `O=C(O)CC[C@H](NC(=O)CNC(=O)[C@@H]1C[C@@H](O)CN1)C(=O)N[C@@H](Cc1ccccc1)C(=O)NCC(=O)O` [OGEFG, Hyp-Gly-Glu-Phe-Gly] (H-[Hyp]GEFG-OH), for which the “Effect on bleeding time (BT) (in words)” value in the data set on bleeding time was “no significant increase in BT”. Besides, in the data set on thymus and spleen, the “Acute toxicological effects (in words)” value is given as “no acute toxicological effects”. In the case of VFPQ, the “Activity against ADP-induced platelet aggregation (in words)” value in data set [3] is on record as “poor activities”.
